ChEMBL document CHEMBL1250490, “Synthesis, characterization, antiamoebic activity and cytotoxicity of novel series of pyrazoline derivatives bearing quinoline tail” (Eur J Med Chem, 2010)

Tested on: MCF7
Assay: Cytotoxicity against human MCF7 cells after 48 hrs by MTT assay
Format: cell-based
Conditions: MCF7, 48 h
Method in brief: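 MCF-7 cells were kept as monolayers in DMEM with 10% fetal calf serum and penicillin. They were plated at 1.2×10⁴ cells/well and grown 48 h before dosing. Compounds were dissolved as 20% DMSO stocks and diluted in complete medium. After 48 h exposure, MTT was added for 4 h at 37 °C and dissolved in DMSO. Absorbance was read at 570 nm (reference 655 nm); viability is relative to untreated cells. Triplicate, repeated thrice.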

SMILES: Cc1ncc([N+](=O)[O-])n1CCO [METRONIDAZOLE]
- IC50: > 100 µM
